Experimental data: ChEMBL document CHEMBL1126664, “Pyrazoline bisphosphonate esters as novel antiinflammatory and antiarthritic agents” (1993)

Columns and labels:
Type in all cases: functional
Rattus norvegicus [1] = assay: Inhibition of rat adjuvant induced polyarthritis (AIP) at the dose of 15 mg/kg in the non-njected paw
Procedure, shortened: (§1)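 Rats received adjuvant (M. tuberculosis in mineral oil) into the left hindpaw on day 0. Compounds in sterile saline, pH 7.0, were given sc once daily for 28 days, with sc vehicle arthritic controls. Paw volume change in injected and noninjected hindpaws was measured on day 28 by mercury-displacement plethysmography.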

Mus musculus [2] = assay: Inhibition of antigen-induced arthritis (AIA) in mice at the dose of 50 mg/kg in the non-injected paw
Mus musculus [3] = assay: Inhibition of antigen-induced arthritis (AIA) in mice at the dose of 100 mg/kg in the non-injected paw
Rattus norvegicus [4] = assay: Inhibition of rat adjuvant induced polyarthritis (AIP) at the dose of 100 mg/kg in the injected paw; procedure, shortened: as §1
Mus musculus [5] = assay: Inhibition of antigen-induced arthritis (AIA) in mice at the dose of 200 mg/kg in the non-injected paw
Mus musculus [6] = assay: Inhibition of delayed type hypersensitivity granuloma results at 100 mg/kg in dry weight
Procedure, shortened: (§2)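 Groups of 10 female CF-1 mice (25 g) were sensitised sc over the inguinal lymph node with mBSA emulsion in Freund's incomplete adjuvant plus dextran. Two mBSA-soaked hydroxyapatite disks were implanted per mouse. Sc dosing ran daily from implantation to day 9, then granulomas were excised for wet and dry weights. Student's paired t test.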

Rattus norvegicus [7] = assay: Inhibition of rat adjuvant induced polyarthritis (AIP) at the dose of 100 mg/kg in the non-injected paw; procedure, shortened: as §1
Mus musculus [8] = assay: Inhibition of delayed type hypersensitivity granuloma results at 100 mg/kg in wet weight; procedure, shortened: as §2
Rattus norvegicus [9] = assay: Inhibition of rat adjuvant induced polyarthritis (AIP) at the dose of 15 mg/kg in the injected paw; procedure, shortened: as §1
Rattus norvegicus [10] = assay: Inhibition of rat adjuvant-induced polyarthritis (AIP) at the dose of 15 mg/kg in the non-injected paw; procedure, shortened: as §1
Rattus norvegicus [11] = assay: Inhibition of rat adjuvant-induced polyarthritis (AIP) at the dose of 60 mg/kg in the non-injected paw; procedure, shortened: as §1
Rattus norvegicus [12] = assay: Inhibition of rat adjuvant-induced polyarthritis (AIP) at the dose of 5 mg/kg in the non-injected paw; procedure, shortened: as §1
Mus musculus [13] = assay: Inhibition of delayed type hypersensitivity granuloma results at 50 mg/kg in wet weight; procedure, shortened: as §2
Mus musculus [14] = assay: Inhibition of delayed type hypersensitivity granuloma results at 25 mg/kg in wet weight; procedure, shortened: as §2
Mus musculus [15] = assay: Inhibition of delayed type hypersensitivity granuloma results at 25 mg/kg in dry weight; procedure, shortened: as §2
Rattus norvegicus [16] = assay: Inhibition of rat adjuvant induced polyarthritis (AIP) at the dose of 5 mg/kg in the injected paw; procedure, shortened: as §1
Rattus norvegicus [17] = assay: Inhibition of rat adjuvant induced polyarthritis (AIP) at the dose of 60 mg/kg in the injected paw; procedure, shortened: as §1
Mus musculus [18] = assay: Inhibition of antigen induced arthritis (AIA) in mice at the dose of 100 mg/kg
Procedure, shortened: (§3)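 Mice were immunised, boosted after 7 days, and challenged 14 days later with 200 μg mBSA in saline into the left rear stifle joint. Dosing was sc in saline at pH 7.0, 5 of 7 days, from challenge (day 0) to day 28. H&E sagittal joint sections were graded 1–5 each for soft tissue inflammation, pannus, and cartilage and bone erosion, then summed (max 20). One-way ANOVA vs vehicle.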

Mus musculus [19] = assay: Inhibition of delayed type hypersensitivity granuloma results at 50 mg/kg in dry weight; procedure, shortened: as §2
Mus musculus [20] = assay: Inhibition of antigen induced arthritis (AIA) in mice at the dose of 50 mg/kg; procedure, shortened: as §3
Rattus norvegicus [21] = assay: Inhibition of rat adjuvant-induced polyarthritis (AIP) at the dose of 100 mg/kg in the non-injected paw; procedure, shortened: as §1
Mus musculus [22] = assay: Inhibition of antigen-induced arthritis (AIA) in mice at the dose of 100 mg/kg; procedure, shortened: as §3
Rattus norvegicus [23] = assay: Inhibition of rat adjuvant induced polyarthritis (AIP) at the dose of 15 mg/kg in the non-injected paw; procedure, shortened: as §1
Rattus norvegicus [24] = assay: Inhibition of rat adjuvant-induced arthritis (AIP) at the dose of 15 mg/kg in the non-injected paw; procedure, shortened: as §1
Rattus norvegicus [25] = assay: Inhibition of rat adjuvant-induced arthritis (AIP) at the dose of 100 mg/kg in the non-injected paw; procedure, shortened: as §1
Rattus norvegicus [26] = assay: Inhibition of rat adjuvant induced arthritis (AIP) at the dose of 100 mg/kg in the non-injected paw; procedure, shortened: as §1
Rattus norvegicus [27] = assay: Inhibition of rat adjuvant induced arthritis (AIP) at the dose of 5 mg/kg in the non-injected paw; procedure, shortened: as §1
Mus musculus [28] = assay: Inhibition of antigen-induced arthritis (AIA) in mice at the dose of 200 mg/kg; procedure, shortened: as §3
Mus musculus [29] = assay: Inhibition of antigen-induced arthritis (AIA) in mice at the dose of 50 mg/kg; procedure, shortened: as §3
Rattus norvegicus [30] = assay: Inhibition of rat adjuvant induced arthritis (AIP) at the dose of 60 mg/kg in the non-injected paw; procedure, shortened: as §1
Mus musculus [31] = assay: Inhibition of antigen-induced arthritis (AIA) in mice at the dose of 25 mg/kg; procedure, shortened: as §3
Rattus norvegicus [32] = assay: Inhibition of rat adjuvant induced arthritis (AIP) at the dose of 15 mg/kg in the non-injected paw; procedure, shortened: as §1

| Structure (SMILES) | inhibition in vivo at 100 mg/kg (Rattus norvegicus [4]) [%] | inhibition in vivo at 100 mg/kg (Mus musculus [6]) [%] | inhibition in vivo at 100 mg/kg (Rattus norvegicus [7]) [%] | inhibition in vivo at 100 mg/kg (Mus musculus [8]) [%] | inhibition in vivo at 15 mg/kg (Rattus norvegicus [9]) [%] | inhibition in vivo at 100 mg/kg (Mus musculus [22]) [%] | further results |
| --- | --- | --- | --- | --- | --- | --- | --- |
| CCOP(=O)(OCC)C1(P(=O)(OCC)OCC)CC(C(=O)C2CCCCC2)=NN1 | 16 | 31 | 29 | 33 | 9 |  | inhibition in vivo at 15 mg/kg (Rattus norvegicus [1]): 14%; inhibition in vivo at 50 mg/kg (Mus musculus [2]): 30%; inhibition in vivo at 100 mg/kg (Mus musculus [3]): 3%; inhibition in vivo at 200 mg/kg (Mus musculus [5]): 11% |
| CCOP(=O)(OCC)C1(P(=O)(OCC)OCC)CC(C(=O)C(C)(C)C)=NN1 | 21 | 59 |  | 65 | 21 |  | inhibition in vivo at 15 mg/kg (Rattus norvegicus [10]): 55%; inhibition in vivo at 60 mg/kg (Rattus norvegicus [11]): 64%; inhibition in vivo at 5 mg/kg (Rattus norvegicus [12]): 64%; inhibition in vivo at 50 mg/kg (Mus musculus [13]): 51%; inhibition in vivo at 25 mg/kg (Mus musculus [14]): 46%; inhibition in vivo at 25 mg/kg (Mus musculus [15]): 38%; inhibition in vivo at 5 mg/kg (Rattus norvegicus [16]): 27%; inhibition in vivo at 60 mg/kg (Rattus norvegicus [17]): 38%; inhibition in vivo at 100 mg/kg (Mus musculus [18]): 16%; inhibition in vivo at 50 mg/kg (Mus musculus [19]): 48%; inhibition in vivo at 50 mg/kg (Mus musculus [20]): 28%; inhibition in vivo at 100 mg/kg (Rattus norvegicus [21]): 76% |
| CCOP(=O)(OCC)C1(P(=O)(OCC)OCC)CC(C(=O)c2ccc(Cl)cc2Cl)=NN1 | 0 | 44 | 12 | 55 | 3 | 0 | inhibition in vivo at 15 mg/kg (Rattus norvegicus [23]): 38% |
| CCOP(=O)(OCC)C1(P(=O)(OCC)OCC)CC(C(=O)c2ccc(Cl)cc2)=NN1 |  | 33 |  | 28 |  |  |  |
| CCOP(=O)(OCC)C1(P(=O)(OCC)OCC)CC(C(=O)c2ccccc2)=NN1Cc1cccc(CN2N=C(C(=O)c3ccccc3)CC2(P(=O)(OCC)OCC)P(=O)(OCC)OCC)c1 |  | -31 |  |  |  |  |  |
| CCOP(=O)(OCC)C1(P(=O)(OCC)OCC)CC(C(=O)c2cccc(C)c2)=NN1 | 3 | 41 |  | 41 | 6 |  | inhibition in vivo at 15 mg/kg (Rattus norvegicus [24]): 54%; inhibition in vivo at 100 mg/kg (Mus musculus [3]): 16%; inhibition in vivo at 100 mg/kg (Rattus norvegicus [25]): 50% |
| CCOP(=O)(OCC)C1(P(=O)(OCC)OCC)CC(C(=O)c2ccccc2F)=NN1 |  | 17 |  | 20 |  |  |  |
| CCOP(=O)(OCC)C1(P(=O)(OCC)OCC)CC(C(=O)c2ccccc2)=NN1 | 13 | 51 |  | 56 | 25 | 48 | inhibition in vivo at 100 mg/kg (Rattus norvegicus [26]): 50%; inhibition in vivo at 5 mg/kg (Rattus norvegicus [27]): 50%; inhibition in vivo at 50 mg/kg (Mus musculus [13]): 33%; inhibition in vivo at 25 mg/kg (Mus musculus [14]): 36%; inhibition in vivo at 25 mg/kg (Mus musculus [15]): 42%; inhibition in vivo at 5 mg/kg (Rattus norvegicus [16]): 28%; inhibition in vivo at 60 mg/kg (Rattus norvegicus [17]): 23%; inhibition in vivo at 200 mg/kg (Mus musculus [28]): 48%; inhibition in vivo at 50 mg/kg (Mus musculus [29]): 35%; inhibition in vivo at 60 mg/kg (Rattus norvegicus [30]): 56%; inhibition in vivo at 50 mg/kg (Mus musculus [19]): 42%; inhibition in vivo at 25 mg/kg (Mus musculus [31]): 16%; inhibition in vivo at 15 mg/kg (Rattus norvegicus [32]): 31% |
| CCOP(=O)(OCC)C1(P(=O)(OCC)OCC)CC(C(=O)c2ccc(OC)cc2)=NN1 | 0 | 50 | 16 | 35 | 12 | 23 | inhibition in vivo at 15 mg/kg (Rattus norvegicus [23]): 17% |
